Reference: PMC7508885 (SLAS discovery : advancing life sciences R & D, 2020)

How the values were obtained:
P. aeruginosa TyrRS-S [1] = biological target: T1, P. aeruginosa TyrRS-S (Pseudomonas aeruginosa, UniProt Q9HWP3); assay: ATP:PPi exchange reaction; type: biochemical; conditions: other substrate (Tyr or ATP) held at 2 mM; enzyme 0.4 μM
P. aeruginosa TyrRS-Z [2] = biological target: T2, P. aeruginosa TyrRS-Z (Pseudomonas aeruginosa, UniProt Q9I5Q3); assay: ATP:PPi exchange reaction; type: biochemical; conditions: other substrate (Tyr or ATP) held at 2 mM; enzyme 0.4 μM
T2 sequence (Q9I5Q3 whole entry): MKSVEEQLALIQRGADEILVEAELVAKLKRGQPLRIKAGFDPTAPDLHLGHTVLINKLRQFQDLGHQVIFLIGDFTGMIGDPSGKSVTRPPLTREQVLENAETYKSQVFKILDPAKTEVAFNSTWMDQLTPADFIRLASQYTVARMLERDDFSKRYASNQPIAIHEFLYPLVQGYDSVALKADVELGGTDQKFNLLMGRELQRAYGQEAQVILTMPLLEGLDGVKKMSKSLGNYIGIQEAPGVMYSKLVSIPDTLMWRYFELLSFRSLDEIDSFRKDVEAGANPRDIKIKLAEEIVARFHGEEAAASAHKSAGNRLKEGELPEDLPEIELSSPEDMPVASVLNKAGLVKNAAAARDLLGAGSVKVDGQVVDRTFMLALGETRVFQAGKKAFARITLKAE

LysRS = conditions: cited from earlier work
TyrRS = conditions: cited from earlier work
P. aeruginosa TyrRS-S [3] = biological target: T1, P. aeruginosa TyrRS-S; assay: SPA-based tRNA aminoacylation assay; type: biochemical
P. aeruginosa TyrRS-S [4] = biological target: T1, P. aeruginosa TyrRS-S; assay: Binding mode assay; type: biochemical; conditions: for shift in the IC50 with increasing ATP concentration (competition with ATP): ATP 25-1000 μM, Tyr held constant; for shift in the IC50 with increasing ATP concentration (competition with ATP) / shift in the IC50 with increasing Tyr concentration (competition with Tyr): TyrRS-S 0.05 μM; for shift in the IC50 with increasing Tyr concentration (competition with Tyr): Tyr 25-300 μM, ATP held at 2.5 mM
[5] = tested on: Moraxella catarrhalis (ATCC 25238); assay: Broth microdilution MIC testing; type: cell-based; conditions: Gram-negative M. catarrhalis
Procedure, shortened: (§1)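 Broth microdilution MIC testing following CLSI guideline M7-A7, run against a 10-strain bacterial panel that included E. coli and P. aeruginosa efflux-pump mutants and a hypersensitive P. aeruginosa strain.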

[6] = tested on: Haemophilus influenzae (ATCC 49766); assay: Broth microdilution MIC testing; type: cell-based; conditions: Gram-negative respiratory pathogen H. influenzae
Procedure, shortened: as §1

[7] = tested on: human embryonic kidney 293 cells (HEK293); assay: In vitro cytotoxicity test; type: cell-based; conditions: 25-400 μg/mL, 24 h, triplicate
HEK-293 cell line = conditions: quantitative high-throughput screening; ref PubChem CID 53183345; cited from earlier work
NIH-3T3 cell line = conditions: quantitative high-throughput screening; ref PubChem CID 53183345; cited from earlier work
P. aeruginosa TyrRS-Z [8] = biological target: T2, P. aeruginosa TyrRS-Z; assay: SPA-based tRNA aminoacylation assay; type: biochemical
S. aureus TyrRS = conditions: cited from earlier work
eukaryotic LysRS = conditions: cited from earlier work

T1 sequence (Q9HWP3 whole entry): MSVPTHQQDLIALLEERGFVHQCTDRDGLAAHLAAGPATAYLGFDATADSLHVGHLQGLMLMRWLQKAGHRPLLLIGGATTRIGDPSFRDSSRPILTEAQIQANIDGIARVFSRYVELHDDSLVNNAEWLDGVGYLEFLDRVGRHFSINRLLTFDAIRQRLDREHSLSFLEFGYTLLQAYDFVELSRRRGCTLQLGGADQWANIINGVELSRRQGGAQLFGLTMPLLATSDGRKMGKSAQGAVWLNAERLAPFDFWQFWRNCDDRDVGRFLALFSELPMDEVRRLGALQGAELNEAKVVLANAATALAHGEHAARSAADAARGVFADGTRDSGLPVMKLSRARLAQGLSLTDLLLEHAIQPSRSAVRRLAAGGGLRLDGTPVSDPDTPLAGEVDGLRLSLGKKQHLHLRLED

| Compound | effect on TyrRS (TyrRS) | shift in the IC50 with increasing ATP concentration (competition with ATP) (P. aeruginosa TyrRS-S [4]) | shift in the IC50 with increasing Tyr concentration (competition with Tyr) (P. aeruginosa TyrRS-S [4]) | inhibition of cultures (MIC testing) [5] | toxicity to human cell cultures [7] | also measured |
| --- | --- | --- | --- | --- | --- | --- |
| Nc1ncnc2c1ncn2[C@@H]1O[C@H](COP(=O)(O)OP(=O)(O)OP(=O)(O)O)[C@@H](O)[C@H]1O [ATP] | – | – | – | – | – | kcat^obs for interaction with TyrRS-S (P. aeruginosa TyrRS-S [1]): 1.0 s⁻¹; kcat^obs for interaction with TyrRS-Z (P. aeruginosa TyrRS-Z [2]): 3.8 s⁻¹ |
| C=CC1=C(C)/C(=C/c2[nH]c(Cc3[nH]c(/C=C4\NC(=O)C(C)=C4C=C)c(C)c3CCC(=O)O)c(CCC(=O)O)c2C)NC1=O [bilirubin] | – | – | – | – | – | inhibition of LysRS (LysRS): specific inhibitor of ATP binding |
| COc1ccc(-c2cc(=O)c3c(O)cc(O)cc3o2)cc1 [acacetin] | inhibitory effects | – | – | – | – | – |
| O=C(c1ccccc1)N1CCCn2cc(-c3ccc4c(c3)OCO4)nc21 [BCD54B04, [2-(1,3-benzodioxol-5-yl)-6,7-dihydroimidazo[1,2-a]pyrimidin-8(5H)-yl](phenyl) methanone] | – | no shift in the IC50 | no shift in the IC50 | inhibited | failed to exhibit toxic effects at any concentrations tested | IC50 (P. aeruginosa TyrRS-S [3]): 50 µM; effectiveness against cultures (MIC testing) [6]: effective; toxicity in HEK-293 cell line (HEK-293 cell line): nontoxic; toxicity in NIH-3T3 cell line (NIH-3T3 cell line): nontoxic |
| CC(=O)N1CCc2cc(Br)c(S(=O)(=O)NCCN3CCCCC3C)cc21 (stereo not shown) [BCD38C11, 1-acetyl-5-bromo-N-[2-(2-methylpiperidin-1-yl)ethyl]indoline-6-sulfonamide] | – | increased with increasing ATP concentrations | no change in the IC50 values | inhibited | failed to exhibit toxic effects at any concentrations tested | IC50 (P. aeruginosa TyrRS-S [3]): 71 µM; IC50 (P. aeruginosa TyrRS-Z [8]): 241 µM; Ki (P. aeruginosa TyrRS-S [4]): 5.28 µM |
| O=C1Nc2ccccc2Oc2cc(N3CCc4ccccc4C3)c(S(=O)(=O)N3CCCCC3)cc21 [BCD37H06, 3-(3,4-dihydroisoquinolin-2(1H)-yl)-2-(piperidin-1-ylsulfonyl) dibenzo[b,f][1,4]oxazepin-11(10H)-one] | – | no shift in the IC50 | no shift in the IC50 | inhibited | failed to exhibit toxic effects at any concentrations tested | IC50 (P. aeruginosa TyrRS-S [3]): 24 µM; effectiveness against cultures (MIC testing) [6]: effective |
| O=c1cc(-c2ccccc2)oc2cc(O)cc(O)c12 [chrysin] | inhibitory effects | – | – | – | – | – |
| N[C@@H](Cc1ccc(O)cc1)C(=O)NC(C(=O)O)[C@H]1[C@H](O)[C@]2(O)CO[C@@H]([C@@H]2O)N1O (stereo partly shown) [SB-219383] | – | – | – | – | – | IC50 against S. aureus TyrRS (S. aureus TyrRS): low nanomolar range |
| O=C(O[C@@H]1Cc2c(O)cc(O)cc2O[C@@H]1c1cc(O)c(O)c(O)c1)c1cc(O)c(O)c(O)c1 [epigallocatechin, gallate] | inhibitory effects | – | – | – | – | – |
| C[C@H]1CCC[C@H](C[C@H]2Cc3cc(O)cc(O)c3C(=O)O2)O1 [cladosporin] | – | – | – | – | – | inhibition of eukaryotic LysRS (eukaryotic LysRS): potent ATP competitive inhibitor |
| Cc1ccc(N2CN(CC(=O)Nc3cccc(Cl)c3)S(=O)(=O)c3cccnc32)cc1 [BCD49D09, N1-(3-chlorophenyl)-2-[4-(4-methylphenyl)-1,1-dioxo-3,4-dihydro-1λ6-pyrido[2,3-e][1,2,4]thiadiazin-2(1H)-yl] acetamide] | – | increased with increasing ATP concentrations | no change in the IC50 values | inhibited | failed to exhibit toxic effects at any concentrations tested | – |
| COc1ccc(-c2oc3cc(O)cc(O)c3c(=O)c2O)cc1 [kaempferide] | inhibitory effects | – | – | – | – | – |
